{"source": "ChEMBL document CHEMBL1128448", "about": "“Synthesis and antifungal activity of new azole derivatives containing an N-acylmorpholine ring” (1995)", "key": {"Candida parapsilosis [1]": {"tested_on": "Candida parapsilosis", "experiment": "Evaluation of In vitro antifungal activity against Candida parapsilosis C292 by broth macro dilution method", "format": "functional", "settings": "Lodderomyces parapsilosis", "procedure,_shortened": "(§1)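 Yeast MIC and MFC by broth macrodilution per NCCLS M27-P in RPMI-1640 buffered with 0.165 M MOPS. Fluconazole in sterile water, other drugs in DMSO. C. parapsilosis ATCC 22019 is the reference strain in each run. MIC is the lowest concentration with turbidity ≤ the 80% inhibition standard. For MFC, 0.04 mL from clear tubes is plated on Sabouraud agar; MFC is the lowest concentration giving ≤1 colony.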"}, "Mus sp. [2]": {"tested_on": "Mus sp.", "experiment": "In vivo evaluation of % survival rate after peroral administration on 9th day at dose 0.5 mg/kg", "format": "functional", "settings": "Mus sp., po"}, "Kluyveromyces marxianus": {"tested_on": "Kluyveromyces marxianus", "experiment": "In vitro evaluation of minimum inhibitory concentration against Candida pseudotropicalis 13", "format": "functional", "settings": "Kluyveromyces marxianus; read-out: MIC", "procedure,_shortened": "(§2)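 Stocks are 800 μg/mL in 50% ethanol. Each plate gets 10 μL of inoculum at 10^5 cfu/mL. Incubation at 25 °C, 48 h for yeasts and 120 h for dermatophytes and molds. Organisms are ATCC strains or clinical isolates.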"}, "Candida tropicalis [3]": {"tested_on": "Candida tropicalis", "experiment": "In vitro evaluation of minimum inhibitory concentration against Candida tropicalis 2.11", "format": "functional", "settings": "Candida tropicalis; read-out: MIC", "procedure,_shortened": "as §2"}, "Mus sp. [4]": {"tested_on": "Mus sp.", "experiment": "In vivo evaluation of % survival rate after peroral administration on 3rd day at dose 0.5 mg/kg", "format": "functional", "settings": "route oral"}, "Aspergillus fumigatus": {"tested_on": "Aspergillus fumigatus", "experiment": "In vitro evaluation of minimum inhibitory concentration against Aspergillus fumigatus 33", "format": "functional", "procedure,_shortened": "as §2"}, "Nakaseomyces glabratus": {"tested_on": "Nakaseomyces glabratus", "experiment": "In vitro evaluation of minimum inhibitory concentration against Torulopsis glabrata 78", "format": "functional", "procedure,_shortened": "as §2"}, "Rattus norvegicus [5]": {"tested_on": "Rattus norvegicus", "experiment": "In vivo evaluation of antifungal activity against vaginal candidosis in rat at dose 0.25 mg/kg on 15th day", "format": "functional", "procedure,_shortened": "(§3)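 Groups of 10 female Wistar rats given estradiol 25 mg/kg sc on day -5, infected intravaginally with C. albicans by sterile swab on day 0; infection confirmed on day 3 by swab culture (TSB, then Sabouraud agar). Oral dosing once daily on days 3, 4, 5; vehicle controls. Vaginal swabs cultured on days 10 and 15; read-out % cured (culture-negative).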"}, "Candida albicans [6]": {"tested_on": "Candida albicans", "experiment": "Evaluation of In vitro antifungal activity against Candida albicans 76 by broth macro dilution method", "format": "functional", "procedure,_shortened": "as §1"}, "Microsporum canis": {"tested_on": "Microsporum canis", "experiment": "In vitro evaluation of minimum inhibitory concentration against Microsporum canis 47", "format": "functional", "procedure,_shortened": "as §2"}, "Candida tropicalis [7]": {"tested_on": "Candida tropicalis", "experiment": "Evaluation of In vitro antifungal activity against Candida tropicalis 2.11 by broth macro dilution method", "format": "functional", "procedure,_shortened": "as §1"}, "Candida parapsilosis [8]": {"tested_on": "Candida parapsilosis", "experiment": "Evaluation of In vitro antifungal activity against Candida parapsilosis ATCC 22019 by broth macro dilution method", "format": "functional", "settings": "Lodderomyces parapsilosis", "procedure,_shortened": "as §1"}, "Candida parapsilosis [9]": {"tested_on": "Candida parapsilosis", "experiment": "Evaluation of In vitro antifungal activity against Candida parapsilosis 2.07 by broth macro dilution method", "format": "functional", "settings": "Lodderomyces parapsilosis", "procedure,_shortened": "as §1"}, "Candida albicans [10]": {"tested_on": "Candida albicans", "experiment": "In vivo evaluation of minimum inhibitory concentration against Candida albicans 406", "format": "functional", "settings": "Candida albicans; read-out: MIC", "procedure,_shortened": "(§4)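 Broth macrodilution MIC following NCCLS M27-P, in RPMI-1640 buffered with 0.165 M MOPS. Fluconazole was dissolved in water and other drugs in DMSO. C. parapsilosis ATCC 22019 served as the reference strain in every run. MIC was the lowest concentration giving turbidity at or below the 80% inhibition standard.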"}, "Candida albicans [11]": {"tested_on": "Candida albicans", "experiment": "Evaluation of In vitro antifungal activity against Candida albicans 406 by broth macro dilution method", "format": "functional", "procedure,_shortened": "as §1"}, "Aspergillus flavus": {"tested_on": "Aspergillus flavus", "experiment": "In vitro evaluation of minimum inhibitory concentration against Aspergillus flavus 19", "format": "functional", "settings": "Aspergillus flavus; read-out: MIC", "procedure,_shortened": "as §2"}, "Pichia kudriavzevii": {"tested_on": "Pichia kudriavzevii", "experiment": "In vitro evaluation of minimum inhibitory concentration against Candida krusei 70", "format": "functional", "procedure,_shortened": "as §2"}, "Candida albicans [12]": {"tested_on": "Candida albicans", "experiment": "Evaluation of In vitro antifungal activity against Candida albicans 60 by broth macro dilution method"}, "Mus sp. [13]": {"tested_on": "Mus sp.", "experiment": "In vivo evaluation of % survival rate after peroral administration on 9th day at dose 1 mg/kg", "format": "functional", "settings": "route oral, 1 mg/kg"}, "Candida parapsilosis [14]": {"tested_on": "Candida parapsilosis", "experiment": "Evaluation of In vitro antifungal activity against Candida parapsilosis ATCC 141095 by broth macro dilution method", "format": "functional", "settings": "Lodderomyces parapsilosis", "procedure,_shortened": "as §1"}, "Mus sp. [15]": {"tested_on": "Mus sp.", "experiment": "In vivo evaluation of % survival rate after peroral administration on 5th day at dose 0.5 mg/kg", "format": "functional", "settings": "route oral"}, "Aspergillus niger": {"tested_on": "Aspergillus niger", "experiment": "In vitro evaluation of minimum inhibitory concentration against Aspergillus niger 18", "format": "functional", "settings": "Aspergillus niger; read-out: MIC", "procedure,_shortened": "as §2"}, "[16]": {"tested_on": "Meyerozyma guilliermondii", "experiment": "Evaluation of In vitro antifungal activity against Candida guilliermondii 26 by broth macro dilution method", "format": "functional", "procedure,_shortened": "as §1"}, "Candida albicans [17]": {"tested_on": "Candida albicans", "experiment": "Evaluation of In vitro antifungal activity against Candida albicans C56 by broth macro dilution method", "format": "functional", "procedure,_shortened": "as §1"}, "Mus musculus": {"tested_on": "Mus musculus", "experiment": "In vivo evaluation of % survival rate after peroral administration on 7th day at dose 0.5 mg/kg", "format": "functional", "settings": "route oral"}, "Candida albicans [18]": {"tested_on": "Candida albicans", "experiment": "In vivo evaluation of minimum inhibitory concentration against Candida albicans 60", "format": "functional", "settings": "Candida albicans; read-out: MIC", "procedure,_shortened": "as §4"}, "Rattus norvegicus [19]": {"tested_on": "Rattus norvegicus", "experiment": "In vivo evaluation of antifungal activity against vaginal candidosis in rat at dose 0.25 mg/kg on 10th day", "format": "functional", "procedure,_shortened": "as §3"}}}
{"smiles": "C[C@@H](NC(=O)c1ccc(C(F)(F)F)cc1)[C@](O)(Cn1cncn1)c1ccc(F)cc1F", "values": [{"measurement": "MFC", "setting": "Candida parapsilosis [1]", "result": 4, "unit": "µg/mL"}, {"measurement": "MIC", "setting": "Candida parapsilosis [1]", "result": 0.063, "unit": "µg/mL"}, {"measurement": "survival at 0.5 mg/kg", "setting": "Mus sp. [2]", "result": 70, "unit": "%"}, {"measurement": "MIC", "setting": "Kluyveromyces marxianus", "result": 40, "unit": "µg/mL"}, {"measurement": "MIC", "setting": "Candida tropicalis [3]", "result": 80, "unit": "µg/mL"}, {"measurement": "survival at 0.5 mg/kg", "setting": "Mus sp. [4]", "result": 100, "unit": "%"}, {"measurement": "MIC", "setting": "Aspergillus fumigatus", "result": 20, "unit": "µg/mL"}, {"measurement": "MIC", "setting": "Nakaseomyces glabratus", "result": 20, "unit": "µg/mL"}, {"measurement": "Cure rate", "setting": "Rattus norvegicus [5]", "result": 100, "unit": "%"}, {"measurement": "MFC", "setting": "Candida albicans [6]", "result": "> 64", "unit": "µg/mL"}, {"measurement": "MIC", "setting": "Candida albicans [6]", "result": "< 0.031", "unit": "µg/mL"}, {"measurement": "MIC", "setting": "Microsporum canis", "result": 20, "unit": "µg/mL"}, {"measurement": "MFC", "setting": "Candida tropicalis [7]", "result": 64, "unit": "µg/mL"}, {"measurement": "MIC", "setting": "Candida tropicalis [7]", "result": 0.25, "unit": "µg/mL"}, {"measurement": "MFC", "setting": "Candida parapsilosis [8]", "result": 2, "unit": "µg/mL"}, {"measurement": "MIC", "setting": "Candida parapsilosis [8]", "result": 0.125, "unit": "µg/mL"}, {"measurement": "MFC", "setting": "Candida parapsilosis [9]", "result": 64, "unit": "µg/mL"}, {"measurement": "MIC", "setting": "Candida parapsilosis [9]", "result": 0.063, "unit": "µg/mL"}, {"measurement": "MIC", "setting": "Candida albicans [10]", "result": 0.15, "unit": "µg/mL"}, {"measurement": "MFC", "setting": "Candida albicans [11]", "result": "> 64", "unit": "µg/mL"}, {"measurement": "MIC", "setting": "Candida albicans [11]", "result": "< 0.031", "unit": "µg/mL"}, {"measurement": "MIC", "setting": "Aspergillus flavus", "result": 20, "unit": "µg/mL"}, {"measurement": "MIC", "setting": "Pichia kudriavzevii", "result": 20, "unit": "µg/mL"}, {"measurement": "MFC", "setting": "Candida albicans [12]", "result": "> 64", "unit": "µg/mL"}, {"measurement": "Survival", "setting": "Mus sp. [13]", "result": 100, "unit": "%"}, {"measurement": "MFC", "setting": "Candida parapsilosis [14]", "result": 32, "unit": "µg/mL"}, {"measurement": "MIC", "setting": "Candida parapsilosis [14]", "result": 1, "unit": "µg/mL"}, {"measurement": "survival at 0.5 mg/kg", "setting": "Mus sp. [15]", "result": 100, "unit": "%"}, {"measurement": "MIC", "setting": "Aspergillus niger", "result": 40, "unit": "µg/mL"}, {"measurement": "MFC", "setting": "[16]", "result": 4, "unit": "µg/mL"}, {"measurement": "MIC", "setting": "[16]", "result": 0.25, "unit": "µg/mL"}, {"measurement": "MFC", "setting": "Candida albicans [17]", "result": "> 64", "unit": "µg/mL"}, {"measurement": "MIC", "setting": "Candida albicans [17]", "result": "< 0.031", "unit": "µg/mL"}, {"measurement": "survival at 0.5 mg/kg", "setting": "Mus musculus", "result": 95, "unit": "%"}, {"measurement": "MIC", "setting": "Candida albicans [18]", "result": 0.15, "unit": "µg/mL"}, {"measurement": "Cure rate", "setting": "Rattus norvegicus [19]", "result": 100, "unit": "%"}]}
